pPAFAH FP inh: pPAFAH enzyme inhibitors, primary screen, biochemical, fluorescence polarization, human | recombinant pPAFAH, FP-rhodamine probe fluorescence polarization | AID 463082, 2010 | actives 1.5% (n = 330,000) | inhibition, % at 3.39 µM | Platelet-activating factor acetylhydrolase (Homo sapiens), Q13093;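 active = inhibition above the mean inhibition across the screen plus 3 SD, cut at about 25% in these data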;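 also: inhibitors block binding of the rhodamine activity-based probe so polarization drops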
NR3A LBD binder: binders of NR3A ligand-binding domain, primary screen, biophysical, differential scanning fluorimetry, uHTS | Glutamate receptor ionotropic, NMDA 3A (GRIN3A) ligand-binding domain | NR3A LBD differential scanning fluorimetry, Tm shift; 0% = protein alone, 100% = glycine-bound protein | Tm shift relative to glycine control, % at 25 µM | actives 2.5% (n = 340,000);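 active = melting temperature shift of at least 10% of the positive control shift, at one fixed dose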
PAFAH1B3 FP inh: PAFAH1B3 enzyme inhibitors, primary screen, biochemical, fluorescence polarization, human; recombinant PAFAH1B3, FP-rhodamine probe; actives 0.28% (n = 340,000); AID 492972, 2010; inhibition, % at 3.39 µM;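 active = inhibition above the screen-wide average of all tested compounds plus 3 SD, cut at about 25% in these data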
Target sequence (Q15102 whole entry, looked up): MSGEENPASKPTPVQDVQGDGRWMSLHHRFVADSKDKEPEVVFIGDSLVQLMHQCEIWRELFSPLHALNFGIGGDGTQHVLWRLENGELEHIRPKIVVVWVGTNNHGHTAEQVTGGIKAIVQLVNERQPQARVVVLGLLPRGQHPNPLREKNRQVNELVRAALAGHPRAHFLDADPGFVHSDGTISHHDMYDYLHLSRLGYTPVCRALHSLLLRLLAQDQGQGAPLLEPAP
PAFAH1B2 inh: PAFAH1B2 enzyme inhibitors, primary screen, biochemical, fluorescence polarization, human | recombinant PAFAH1B2, FP-rhodamine activity probe | AID 492953, 2010 | inhibition, % at 3.39 µM | actives 1.2% (n = 340,000);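 active = inhibition above the mean of all tested compounds plus 3 SD, cut at about 24% in these data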
Target sequence (P68402 whole entry, looked up): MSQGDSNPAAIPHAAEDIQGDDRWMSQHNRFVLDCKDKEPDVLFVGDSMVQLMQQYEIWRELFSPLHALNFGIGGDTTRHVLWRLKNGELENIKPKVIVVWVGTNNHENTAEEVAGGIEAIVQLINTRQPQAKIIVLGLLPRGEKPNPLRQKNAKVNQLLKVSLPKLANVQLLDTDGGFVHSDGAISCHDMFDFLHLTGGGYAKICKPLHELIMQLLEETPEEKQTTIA
UCH37 inh: inhibitors of human UCH37 deubiquitinase, primary screen, biochemical, Ub-AMC cleavage, fluorescence | purified proteasome/UCH37 | inhibition, % (concentration not given with the values) | actives 0.33% (n = 330,000) | AID 588478, 2011;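 active = mean inhibition over replicate wells above about 20%, limit read from the data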
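Assay system: Proteasome-bound UCH37. Buffer or medium: pH 7.4 Tris-HCl (50 mM) with ovalbumin, ATP-MgCl2, DTT. Incubation: 30 min preincubation with enzyme, 25 min cleavage at room temperature. Measured by: fluorescence, ex 355 nm, em 460 nm. Read-out basis: percent inhibition. Control set: wells without proteasome as full block, compound-free enzyme plus substrate as uninhibited.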
PAFAH2 inh: PAFAH2 enzyme inhibitors, primary screen, biochemical, fluorescence polarization, human. actives 0.99% (n = 340,000). Platelet-activating factor acetylhydrolase 2, cytoplasmic (Homo sapiens), Q99487. inhibition, % at 3.39 µM. recombinant PAFAH2, FP-rhodamine activity probe;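 active = inhibition above the mean over all tested compounds plus 3 SD, cut at about 30% in these data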;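 also: inhibitors block probe labeling of enzyme so polarization drops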
PAFAH1B3 confirm: PAFAH1B3 enzyme inhibitors, confirmation, biochemical, fluorescence polarization, human; shares compounds with PAFAH1B3 FP inh; recombinant PAFAH1B3, FP-Rh activity-based probe; inhibition, % at 3.39 µM; actives 30% (n = 390);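 active = average inhibition over triplicate runs above the hit cutoff set in the earlier primary screen, cut at about 25% in these data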
UCH37 confirm: retest of human UCH37 deubiquitinase inhibitors, confirmation, biochemical, Ub-AMC cleavage rate, fluorescence | shares compounds with UCH37 inh | Proteasome-bound UCH37 | inhibition, % at 20 µM | actives 27% (n = 480);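 active = average inhibition over replicates above about 50%, so the earlier screening hit is confirmed, limit read from the data; inactive = the rest, counted as false positives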;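 also: based on cleavage rate fitted by regression over a 30 min kinetic read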
A number is an active result; i = inactive; nt = no result shown. Rows were chosen to be rich in hits. Some 4.8% of all compounds tested hit in one or more screens of this group.

SMILES	pPAFAH FP inh	NR3A LBD binder	PAFAH1B3 FP inh	PAFAH1B2 inh	UCH37 inh	PAFAH2 inh	PAFAH1B3 confirm	UCH37 confirm
Cc1cccc(C=NNC(=O)C(C)Nc2cccc3ccccc23)n1 (centres undefined)	nt	nt	nt	nt	i	nt	nt	nt
O=C(NN=Cc1cccnc1)c1cccc(Br)c1	nt	nt	nt	nt	i	nt	nt	nt
Cc1ccc(SC2=C(Sc3ccc(C)cc3)C(=O)c3ccccc3C2=O)cc1	i	i	38	i	52	i	35	i
CCc1nnc(NS(=O)(=O)c2ccc(NC(=O)c3ccccc3)cc2)s1	i	i	i	i	i	i	nt	nt
Clc1ccc(-c2cc(CSc3ccccc3)on2)cc1	i	i	i	i	i	i	nt	nt
COc1cc(Cl)c(NC2=CC(=O)C(=O)c3ccccc32)c(OC)c1	i	i	35	i	54	i	29	i
Cc1ccc(N2C(=O)c3ccccc3C2=O)cc1	i	i	i	i	i	i	nt	nt
O=C(OCc1nnc(-c2ccccc2)o1)c1cccnc1Cl	i	i	i	i	i	i	nt	nt
O=C(COC(=O)/C=C/c1ccc(OC(F)F)cc1)Nc1ccc(S(=O)(=O)N2CCCC2)cc1	i	i	i	i	i	i	nt	nt
COc1ccccc1C(=O)NCC(=O)N/N=C/c1ccc([N+](=O)[O-])cc1	i	i	i	i	nt	i	nt	nt
CC(C)(C)c1nnc(NN=Cc2ccccc2)n(N)c1=O	nt	nt	nt	nt	i	nt	nt	nt
COc1ccc(CNS(=O)(=O)c2ccc3c(c2)N(C(C)=O)CCO3)cc1	i	i	i	i	i	i	nt	nt
COc1cc(OC)c(C(=O)OCC(=O)Nc2cccc(S(=O)(=O)NC3=NCCCCC3)c2)cc1OC	nt	i	i	i	i	i	nt	nt
CCSC1=C(C#N)C2(CCCC2)C(C#N)=C(N)N1	i	i	i	i	43	i	nt	i
Cc1ccc(NC2=CC(=O)C(=O)c3ccccc32)c(C)c1	i	i	40	i	36	i	i	i
CCOC(=O)c1c2c(n(C)c1C)C(=O)C(=O)c1ccc(Br)cc1-2	i	i	36	i	56	i	i	70
O=C1C(N2CCOCC2)=C(n2nnc3ccccc32)C(=O)c2ccccc21	i	i	51	i	72	i	34	88
O=C(NN=Cc1ccncc1)c1cc(C2CC2)nc2ccccc12	nt	nt	nt	nt	i	nt	nt	nt
O=C(CSc1ncn[nH]1)NN=Cc1ccc(F)cc1	nt	nt	nt	nt	i	nt	nt	nt
O=C1Cc2ccccc2C(=O)N1Cc1cccc(Cl)c1	nt	i	i	i	34	i	nt	i
CCCC[n+]1ccn(C2=C([O-])c3ccccc3C(=O)/C2=N\S(=O)(=O)c2ccccc2)c1	i	i	36	i	41	i	26	i
O=C1C=C(Nc2ccc(F)cc2)c2ccccc2C1=O	i	i	34	i	57	i	i	i
CNC1=C(N(C(C)=O)c2ccc(Br)cc2)C(=O)c2ccccc2C1=O	i	i	38	i	51	i	i	74
CCN1/C(=C/C=C/C=C/C=C/c2sc3ccccc3[n+]2CC)Sc2ccccc21	i	i	i	i	54	i	nt	69
Cc1cc(C)c[n+](C2=C([O-])c3ccccc3C(=O)/C2=N\S(=O)(=O)c2cccs2)c1	i	i	33	i	27	i	i	i
Cc1ccc(C(=O)NC2(O)C(=O)c3ccccc3C2=O)cc1C	i	i	37	i	78	i	37	61
CC(CC(=O)NCC(C)C)=NNC(=O)COc1cc(C)c(Br)cc1Br	nt	nt	nt	nt	i	nt	nt	nt
Fc1ccc(NC(=S)NN=Cc2ccc(F)c(F)c2)c(F)c1	nt	nt	nt	nt	i	nt	nt	nt

Bioassay records deposited in PubChem by several laboratories.
